In ChEMBL document CHEMBL2331403, “Discovery and optimization of a novel series of potent mutant B-Raf(V600E) selective kinase inhibitors” (J Med Chem, 2013):

Columns and labels:
[1] = Volume of distribution at steady state in Han Wistar rat at 10 mg/kg, po and 3 mg/kg, iv; format: ADME, organism-based; conditions: in vivo, read-out: Vdss
How it was run: (§1)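 Rat PK study: oral dose 10 mg/kg in 0.1% HPMC; intravenous dose 3 mg/kg in 40% DMA/40% TEG/20% saline. Half-life taken from the iv arm; F not determined where no oral dose was given.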

[2] = Oral bioavailability in Han Wistar rat at 10 mg/kg; format: ADME, organism-based; conditions: in vivo; how it was run: as §1
Plasma [3] = assay: Fraction unbound in human plasma by LC-MS/MS analysis; format: ADME, cell-free
Plasma [4] = assay: Drug uptake in plasma of po dosed nude mouse xenografted with human A375 cells after 2 hrs; format: ADME, organism-based, A-375; conditions: in vivo
How it was run: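 A375 xenograft mice given a single oral dose; tumors and plasma harvested 2 h later. Tumor pERK measured by Western blot with equal protein loading, normalized to total ERK, and expressed as percent reduction in pERK.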

Row | Structure (SMILES) | Vd [1] [L/kg] | bioavailability [2] [%] | Cp(f) (Plasma [3]) [%] | Drug uptake (Plasma [4])
1 | COCCC(=O)N(C)c1ccc(Nc2ncc3cc(-c4ccncc4)ccc3n2)cc1 | 0.7 | 60 |  | 
2 | COCCN(C)c1ccc(Nc2ncc3cc(-c4ccncc4)ccc3n2)cc1 |  |  | < 1 | 
3 | COCCNC(C)c1ccc(Nc2ncc3cc(-c4ccncc4)ccc3n2)cc1 (configuration not stated) | 4.9 | 31 | 9.4 | 
4 | COCCC(=O)N[C@H](C)c1ccc(Nc2ncc3cc(-c4ccncc4)ccc3n2)cc1 |  |  | 1.5 | 
5 | COCCC(=O)N[C@@H](C)c1ccc(Nc2ncc3cc(-c4ccncc4)ccc3n2)cc1 |  |  | < 1 | 
6 | CC(=O)NC(C)c1ccc(Nc2ncc3cc(-c4ccncc4)ccc3n2)cc1 (configuration not stated) |  |  | 5 | 
7 | CC(=O)N[C@H](C)c1ccc(Nc2ncc3cc(-c4ccncc4)ccc3n2)cc1 | 0.8 | 100 | 6 | Dose-dependent effect
8 | C[C@@H](NC(=O)[C@H]1CCCCN1)c1ccc(Nc2ncc3cc(-c4ccncc4)ccc3n2)cc1 | 13 | 28 | 5.1 | 
9 | C[C@@H](NC(=O)[C@H]1CCCCN1CCO)c1ccc(Nc2ncc3cc(-c4ccncc4)ccc3n2)cc1 |  |  | 3.4 | 
10 | C[C@@H](NC(=O)[C@H]1CCCNC1)c1ccc(Nc2ncc3cc(-c4ccncc4)ccc3n2)cc1 |  |  | 1.7 | 
11 | C[C@@H](NC(=O)C1CCNCC1)c1ccc(Nc2ncc3cc(-c4ccncc4)ccc3n2)cc1 |  |  | 3.4 | 
12 | C[C@@H](NC(=O)[C@H]1CCCN1)c1ccc(Nc2ncc3cc(-c4ccncc4)ccc3n2)cc1 |  |  | 1.4 | 
13 | C[C@@H](NC1=CC(=O)CCC1)c1ccc(Nc2ncc3cc(-c4ccncc4)ccc3n2)cc1 | 0.67 | 17 | 1.3 | 
14 | C[C@@H](NC1=CC(=O)NCC1)c1ccc(Nc2ncc3cc(-c4ccncc4)ccc3n2)cc1 |  |  | 2.3 | 
15 | C[C@@H](NC1=CC(=O)CNC1)c1ccc(Nc2ncc3cc(-c4ccncc4)ccc3n2)cc1 | 7.9 |  | 3.6 | 
16 | COc1cc2nc(Nc3ccc([C@@H](C)NC(C)=O)cc3)ncc2cc1-c1ccncc1 | 0.67 |  |  | 
17 | CC(=O)N[C@H](C)c1ccc(Nc2ncc3cc(-c4ccncc4)c(Cl)cc3n2)cc1 |  |  | < 1 | 
18 | CC(=O)N[C@H](C)c1ccc(Nc2ncc3cc(-c4ccncc4)cc(Cl)c3n2)cc1 |  |  | < 1 | 
19 | CC(=O)N[C@H](C)c1ccc(Nc2ncc3cc(-c4ccncc4)c(C)cc3n2)cc1 |  |  | 1.9 | 
20 | CC(=O)N[C@H](C)c1ccc(Nc2ncc3cc(-c4ccncc4)cc(C)c3n2)cc1 |  |  | < 1 | 
21 | C[C@@H](NC(=O)C1CCCCN1C)c1ccc(Nc2ncc3cc(-c4ccncc4)ccc3n2)cc1 (mixture of isomers) |  |  | 3.8 | 
